Active and inactive are the calls of the source. The calls are words filed in the database; no cut-off is given here.
What was measured:
[1] = test system: Plasmodium falciparum; test: Antimalarial activity against chloroquine-sensitive Plasmodium falciparum 3D7 assessed as growth inhibition after 72 hrs by DAPI staining; type: functional, organism-based; conditions: 3D7, 72 h
Method in brief: (§1)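 P. falciparum 3D7 or Dd2 at 2% or 3% parasitemia, 0.3% hematocrit, exposed 72 h at 37 °C, 5% CO2. Staining with DAPI plus saponin and Triton X-100, 5 h at room temperature in the dark, then confocal imaging and automated counting of parasite spots. Percent inhibition is calculated against DMSO and 2 μM artemisinin controls.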

[2] = test system: Plasmodium falciparum; test: Antimalarial activity against chloroquine-sensitive Plasmodium falciparum 3D7 ring stage assessed as growth inhibition upto 360 nM after 10 hrs by [3H]-hypoxanthine incorporation assay; type: functional, organism-based
Method in brief: (§2)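 Synchronous 3D7 rings (~10−16 h post-invasion) or trophozoites (~24−30 h post-invasion) were used at 0.5% parasitemia and 5% hematocrit. Cultures were exposed to compound or 0.04% DMSO vehicle for 4, 6 or 10 h, then washed. Triplicate wells received 0.5 μCi 3H-hypoxanthine, and incorporation was counted after ~48−72 h. Results are % growth versus matched vehicle controls, from ≥2 independent experiments.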

[3] = Plasma concentration in Swiss mouse at 8 mg/kg, sc administered as suspension measured 1 hr post dose; type: ADME, organism-based; set-up: dose 8 mg/kg, route subcutaneous
Method in brief: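 Nonfasted male Swiss outbred mice (26−34 g) received a nominal 8 mg/kg subcutaneously into the dorsal skinfold. The compound was given as a suspension in saline vehicle containing 5−7% DMSO. Blood was taken by cardiac puncture under isoflurane at 0.25, 1 or 4 h, with n = 2 mice per time point, into stabilizer-containing heparinized tubes. Plasma was acetonitrile-precipitated and quantified by UPLC−MS.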

[4] = test system: Plasmodium falciparum; test: Antimalarial activity against chloroquine-resistant Plasmodium falciparum Dd2 assessed as growth inhibition after 72 hrs by DAPI staining; type: functional, organism-based; conditions: Dd2, 72 h; method in brief: as §1
[5] = Selectivity index, ratio of IC50 for human HEK293 cells to IC50 for chloroquine-resistant Plasmodium falciparum Dd2; type: toxicity, cell-based; conditions: read-out: Ratio IC50
[6] = test system: HEK293; test: Cytotoxicity against human HEK293 cells assessed as growth inhibition after 72 hrs by Alamar blue assay; type: cell-based; conditions: HEK293, 72 h
Method in brief: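 HEK293 adherent cells (3000/well) were incubated with compound for 72 h at 37 °C and 5% CO2. Medium was removed, then 10% Alamar Blue was added for 5−6 h. Fluorescence was read at ex 535/em 590 nm. Inhibition was normalised to DMSO and 10 μM puromycin controls. IC50 came from nonlinear variable-slope regression of % inhibition against log dose.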

[7] = test system: Plasmodium falciparum; test: Antimalarial activity against chloroquine-sensitive Plasmodium falciparum 3D7 trophozoite stage assessed as growth inhibition at 180 nM after 10 hrs by [3H]-hypoxanthine incorporation assay; type: functional, organism-based; method in brief: as §2
[8] = Intrinsic clearance in human liver microsomes assessed as per mg of protein at 1 uM after 60 mins; type: ADME, Microsome; conditions: read-out: CLH
Method in brief: (§3)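 1 μM compound incubated at 37 °C with human or mouse liver microsomes (0.4 mg/mL protein) in 0.1 M phosphate pH 7.4. Reaction started with an NADPH-regenerating system plus MgCl2 and quenched with ice-cold acetonitrile at time points up to 60 min. Parent loss is followed by LC−MS and fitted to exponential decay, giving half-life and in vitro CLint.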

[9] = test system: Plasmodium berghei; test: Antimalarial activity against chloroquine-sensitive Plasmodium berghei ANKA infected in Swiss albino mouse assessed as suppression of parasitemia at 8 mg/kg/day, ip measured on day 2 post infection by Giemsa staining relative to control; type: functional; conditions: route intraperitoneal
[10] = Intrinsic clearance in mouse liver microsomes assessed as per mg of protein at 1 uM after 60 mins; type: ADME, Microsome; conditions: read-out: CLH; method in brief: as §3
[11] = Selectivity index, ratio of IC50 for human HEK293 cells to IC50 for chloroquine-sensitive Plasmodium falciparum 3D7; type: toxicity, cell-based; conditions: read-out: Ratio IC50
[12] = test system: Plasmodium berghei; test: Antimalarial activity against chloroquine-sensitive Plasmodium berghei ANKA infected in Swiss albino mouse assessed as suppression of parasitemia at 8 mg/kg/day, ip measured on day 4 post infection by Giemsa staining relative to control; type: functional; conditions: route intraperitoneal
[13] = Half life in human liver microsomes at 1 uM after 60 mins; type: ADME, Microsome; method in brief: as §3
[14] = Half life in mouse liver microsomes at 1 uM after 60 mins; type: ADME, Microsome; method in brief: as §3
[15] = test system: Plasmodium berghei; test: Antimalarial activity against chloroquine-sensitive Plasmodium berghei ANKA infected in Swiss albino mouse assessed as suppression of parasitemia at 8 mg/kg/day, ip measured on day 1 post infection by Giemsa staining relative to control; type: functional; conditions: route intraperitoneal
[16] = test system: Plasmodium berghei; test: Antimalarial activity against chloroquine-sensitive Plasmodium berghei ANKA infected in Swiss albino mouse assessed as suppression of parasitemia at 8 mg/kg/day, ip measured on day 3 post infection by Giemsa staining relative to control; type: functional; conditions: route intraperitoneal
[17] = test system: Plasmodium falciparum; test: Antimalarial activity against chloroquine-sensitive Plasmodium falciparum 3D7 trophozoite stage assessed as growth inhibition at 360 nM after 10 hrs by [3H]-hypoxanthine incorporation assay; type: functional, organism-based; method in brief: as §2
[18] = Toxicity in Swiss albino mouse for 4 days; type: organism-based; conditions: in vivo
Method in brief: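 Healthy mice dosed subcutaneously daily for 4 consecutive days, compound in Tween 80/ethanol (7/3 v/v) diluted 10-fold in distilled water (~0.2 mL). Mice are assessed before and after dosing for weight loss >10%, ruffled coat, shaking, severe pallor, reduced activity and behaviour changes.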

[19] = test system: HCT-116; test: Cytotoxicity against human HCT116 cells; type: functional, cell-based
[20] = test system: XRS6; test: Cytotoxicity against Chinese hamster Xrs-6 cells; type: cell-based; conditions: Cricetulus griseus
[21] = test system: Plasmodium falciparum; test: Antimalarial activity against chloroquine-sensitive Plasmodium falciparum 3D7 ring stage assessed as growth inhibition at 150 nM after 10 hrs by [3H]-hypoxanthine incorporation assay; type: functional, organism-based
Method in brief: (§4)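 Synchronous 3D7 rings (~10−16 h post-invasion) or trophozoites (~24−30 h post-invasion), 0.5% parasitemia, 5% hematocrit, exposed 4, 6 or 10 h to compound or 0.04% DMSO vehicle. Cultures are washed, plated in triplicate with 0.5 μCi 3H-hypoxanthine, and incorporation is counted after ~48−72 h. Percent growth is relative to matched vehicle controls, from at least two independent experiments.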

[22] = test system: Plasmodium falciparum; test: Antimalarial activity against chloroquine-sensitive Plasmodium falciparum 3D7 ring stage assessed as growth inhibition at 75 nM after 10 hrs by [3H]-hypoxanthine incorporation assay; type: functional, organism-based; method in brief: as §4
[23] = test system: Plasmodium falciparum; test: Antimalarial activity against chloroquine-sensitive Plasmodium falciparum 3D7 trophozoite stage assessed as growth inhibition at 75 nM after 10 hrs by [3H]-hypoxanthine incorporation assay; type: functional, organism-based; method in brief: as §4
[24] = test system: Plasmodium falciparum; test: Antimalarial activity against chloroquine-sensitive Plasmodium falciparum 3D7 trophozoite stage assessed as growth inhibition at 150 nM after 10 hrs by [3H]-hypoxanthine incorporation assay; type: functional, organism-based; method in brief: as §4

For `Cn1cc2c3c1C(=O)C(N/C=C/c1ccc(O)cc1)=CC3=[N+](C)CC2.O=C([O-])C(F)(F)F` [MAKALUVAMINE G], the IC50 [1] was 36 nM, the “growth inhibition (GI)” value [2] was “inactive” and the concentration at 1 h [3] was under 40 nM. It also gave an IC50 [4] of 39 nM, a selectivity ratio [5] of 51 and an IC50 [6] of 2000 nM. For the same molecule, the “growth inhibition (GI)” value [7] was “Active”, the microsomal CLint at 1 µM [8] was 197 µL/min/mg and the Activity [9] was 35%. It also gave a microsomal CLint at 1 µM [10] of 235 µL/min/mg, a selectivity ratio [11] of 55 and an Activity [12] of 48%. The half-life at 1 µM [13] was 8.8 min, the half-life at 1 µM [14] was 7.4 min and the Activity [15] was 10%. For the same molecule, the Activity [16] was 47%, the “growth inhibition (GI)” value [17] was “Active” and the MTD at 96 h [18] was 8 mg/kg/day.

With `C[N+]1=C2C=C(N)C(=O)c3[nH]cc(c32)CC1` [MAKALUVAMINE C] the IC50 [19] was over 170 nM and the IC50 [20] was 80 nM.

For `Cn1cc2ccnc3c2c1C(=O)C(N)=C3` [MAKALUVAMINE B], the IC50 [19] was over 170 nM and the IC50 [20] was 80 nM.

In the case of `C[C@@H]1CC[C@H]2[C@@H](C)C(=O)O[C@@H]3O[C@@]4(C)CC[C@@H]1[C@]32OO4`, the “growth inhibition (GI)” value [21] is reported as “Active”, the “growth inhibition (GI)” value [22] is reported as “Active” and the “growth inhibition (GI)” value [23] is reported as “Active”. The “growth inhibition (GI)” value [24] was “Active”.
